Test results: ChEMBL document CHEMBL3769318, “The Rational Design of Selective Benzoxazepin Inhibitors of the α-Isoform of Phosphoinositide 3-Kinase Culminating in the Identification of (S)-2-((2-(1-Isopropyl-1H-1,2,4-triazol-5-yl)-5,6-dihydrobenzo[f]imidazo[1,2-d][1,4]oxazepin-9-yl)oxy)propanamide (GDC-0326)” (J Med Chem, 2016)

Assays:
[1] = biological target: Phosphatidylinositol 4,5-bisphosphate 3-kinase catalytic subunit alpha isoform (Homo sapiens, UniProt P42336); assay: Inhibition of recombinant PI3K alpha (unknown origin) using PIP2 as substrate by fluorescence polarization assay; details: read-out: Ki(app)
Phosphatidylinositol 4,5-bisphosphate 3-kinase catalytic subunit alpha isoform, sequence (P42336 whole entry, canonical isoform): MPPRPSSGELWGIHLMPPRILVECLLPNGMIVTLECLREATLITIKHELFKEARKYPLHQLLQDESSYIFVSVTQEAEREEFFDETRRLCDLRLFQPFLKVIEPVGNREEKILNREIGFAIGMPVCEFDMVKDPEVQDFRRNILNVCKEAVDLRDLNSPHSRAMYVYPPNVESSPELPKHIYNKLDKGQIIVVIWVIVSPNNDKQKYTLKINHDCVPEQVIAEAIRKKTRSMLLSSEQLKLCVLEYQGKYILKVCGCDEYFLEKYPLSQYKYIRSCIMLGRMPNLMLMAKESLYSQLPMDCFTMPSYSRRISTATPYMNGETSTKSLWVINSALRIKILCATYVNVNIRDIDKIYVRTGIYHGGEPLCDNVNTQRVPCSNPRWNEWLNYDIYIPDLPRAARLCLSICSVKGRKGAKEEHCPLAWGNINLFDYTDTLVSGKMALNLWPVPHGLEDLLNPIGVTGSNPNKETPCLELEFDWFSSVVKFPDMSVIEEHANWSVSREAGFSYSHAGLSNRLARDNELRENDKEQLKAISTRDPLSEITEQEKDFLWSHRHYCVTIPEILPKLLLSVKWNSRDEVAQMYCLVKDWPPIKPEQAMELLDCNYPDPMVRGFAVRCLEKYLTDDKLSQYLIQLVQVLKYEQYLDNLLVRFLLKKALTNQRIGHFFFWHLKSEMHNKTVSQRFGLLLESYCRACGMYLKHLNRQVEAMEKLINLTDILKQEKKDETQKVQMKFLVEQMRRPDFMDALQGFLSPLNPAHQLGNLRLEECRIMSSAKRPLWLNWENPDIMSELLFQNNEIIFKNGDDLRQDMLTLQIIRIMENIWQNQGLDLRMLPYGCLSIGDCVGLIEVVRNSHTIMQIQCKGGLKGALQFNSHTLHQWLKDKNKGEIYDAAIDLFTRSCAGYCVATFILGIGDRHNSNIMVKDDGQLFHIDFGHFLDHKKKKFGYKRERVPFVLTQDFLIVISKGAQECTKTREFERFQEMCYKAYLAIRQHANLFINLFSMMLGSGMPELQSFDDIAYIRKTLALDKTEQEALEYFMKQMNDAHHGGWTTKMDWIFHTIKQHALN

[2] = Antiproliferative activity against human MCF7-neo/Her2 cells after 3 days by luminescence plate reader method; assay type: functional, cell-based; details: 72 h
[3] = Antiproliferative activity against human PC3 cells after 4 days by luminescence plate reader method; assay type: functional, cell-based; details: PC-3, 96 h
Mus musculus [4] = assay: Volume of distribution at steady state in NCR nude mouse at 1 mg/kg, iv; details: in vivo
Mus musculus [5] = organism: Mus musculus; assay: animal or person; details: 1 h, read-out: INH
animal or person [6] = details: Homo sapiens, KPL4, po, 504 h, read-out: TGI
[7] = Plasma protein binding in CD-1 mouse at 5 uM after 4 hrs by LC-MS/MS analysis; assay type: ADME, cell-free; details: mouse, 4 h, 5 µM
Summary of the method: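 Equilibrium dialysis of pooled plasma (n ≥ 3) spiked with compound at 5 µM total against PBS pH 7.4, 37 °C, 5% CO2, for 4 h; plasma and buffer concentrations measured by LC-MS/MS; percent unbound calculated as buffer/plasma ×100.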

[8] = Clearance in NCR nude mouse at 1 mg/kg, iv; assay type: ADME, organism-based; details: in vivo
[9] = Toxicity in SCID beige mouse xenografted with human KPL4 cells; assay type: organism-based; details: in vivo
Summary of the method: (§1)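 Breast cancer xenografts: MCF7-neo/HER2 grown in nude mice, KPL-4 in scid beige mice. Compound given orally once daily for 21 days at 0.78, 1.56, 3.25, 6.25 or 12.5 mg/kg in 0.5% methylcellulose/0.2% Tween-80, versus vehicle-treated mice. Tolerability judged by body weight loss, with under 10% loss as the criterion.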

animal or person [10] = details: Homo sapiens, po, 504 h, read-out: TGI
[11] = Oral bioavailability in NCR nude mouse at 25 mg/kg; assay type: ADME, organism-based; details: in vivo
[12] = Toxicity in nude mouse xenografted with human MCF7-neo/Her2 cells; assay type: organism-based; summary of the method: as §1
[13] = Cytotoxicity against human KPL4 cells after 4 days by luminescence plate reader method; assay type: functional, cell-based; details: KPL4, 96 h
Hepatocyte [14] = assay: Drug metabolism in human hepatocytes; assay type: ADME, cell-based
Hepatocyte [15] = assay: Drug metabolism in rat hepatocytes; assay type: ADME, cell-based
[16] = Clearance in Sprague-Dawley rat at 1 mg/kg, iv; assay type: ADME, organism-based; details: in vivo

SMILES | Ki [1] [nM] | EC50 [2] [nM] | EC50 [3] [nM] | further results
CC(C)n1ncnc1-c1cn2c(n1)-c1ccc(OCC(N)=O)cc1OCC2 | 0.3 | 200 | 200 | –
Cc1nc(-c2cn3c(n2)-c2ccc(-c4cnn(C(C)(C)C(N)=O)c4)cc2OCC3)n(C(C)C)n1 [TASELISIB] | – | 30 | – | Vdss (Mus musculus [4]): 0.3 L/kg; inhibition in vivo at 25 mg/kg (Mus musculus [5]): 74%; inhibition in vivo at 25 mg/kg (animal or person [6]): 125%; PPB [7]: 97.5%; clearance [8]: 3 mL/min/kg; MTD [9]: 25 mg/kg; inhibition in vivo at 25 mg/kg (animal or person [10]): 116%; bioavailability [11]: 100%; MTD [12]: 25 mg/kg; EC50 [13]: 10 nM
CC(C)n1ncnc1-c1cn2c(n1)-c1ccc(O[C@H](C)C(N)=O)cc1OCC2 | – | 1000 | 4600 | –
CC[C@H](Oc1ccc2c(c1)OCCn1cc(-c3ncnn3C(C)C)nc1-2)C(N)=O | 0.5 | 200 | 2900 | –

Further lines, with some results ahead:

Ki [1] [nM] | SMILES | EC50 [2] [nM] | EC50 [3] [nM] | further results
1.2 | CC(C)n1ncnc1-c1cn2c(n1)-c1cnc(N)cc1OCC2 | – | – | –
3.1 | CC(C)n1ncnc1-c1cn2c(n1)-c1cnc(OC(C)(C)C(N)=O)cc1OCC2 | – | – | –
0.9 | CC(C)n1ncnc1-c1cn2c(n1)-c1cnc(OCC(N)=O)cc1OCC2 | – | – | –
0.3 | CC(C)n1ncnc1-c1cn2c(n1)-c1ccc(N3CCCC[C@H]3C(N)=O)cc1OCC2 | 30 | 870 | –
0.1 | CC(C)n1ncnc1-c1cn2c(n1)-c1cnc(N3CCC[C@H]3C(N)=O)cc1OCC2 | – | – | Drug metabolism (Hepatocyte [14]): metabolite_notdetected; Drug metabolism (Hepatocyte [15]): metabolite_notdetected; clearance [16]: 83 mL/min/kg
3.6 | COc1cc2c(cn1)-c1nc(-c3ncnn3C(C)C)cn1CCO2 | – | – | –
